# Tests used:
# [1] = test system: Mus musculus; assay: Percentage efficacy to normalize the blood glucose levels to that of normal mouse in ob/ob mouse after 3 days and 4 hours of 30 mg/kg dose administration.; type: functional
# Outline: (§1)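 Adult male C57BL ob/ob mice, n = 6/group, matched on day-0 blood glucose; non-diabetic animals (<150 mg/dL basal) excluded. Oral dosing each morning days 1-3 in 0.5% CMC with 0.2% Tween-80. Tail-nick blood glucose by YSI analyzer. % efficacy = {1 − ([glc]cpd − 100)/([glc]veh − 100)} × 100. Significance by t-test vs vehicle, p < 0.05.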
# [2] = test system: Mus musculus; assay: Percentage efficacy to normalize the blood glucose levels to that of normal mouse in ob/ob mouse after 3 days and 8 hours of 100 mg/kg dose administration.; type: functional; outline: as §1
# [3] = test system: Mus musculus; assay: Percentage efficacy to normalize the blood glucose levels to that of normal mouse in ob/ob mouse after 3 days and 8 hours of 30 mg/kg dose administration.; type: functional; outline: as §1
# [4] = organism: Mus musculus; assay: Effective dose for glucose lowering in ob/ob mice; type: functional
# Outline: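 ob/ob mice, once-daily oral dosing for 3 days in 0.5% CMC/0.2% Tween-80, or in 40% microemulsion (Cremophor RH40, corn oil-monoglyceride, propylene glycol, ethanol) where stated; tail-nick blood glucose. % efficacy computed as below at selected doses; ED50 from sigmoidal fit of dose-response curve.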
# [5] = test system: Mus musculus; assay: Percentage efficacy to normalize the blood glucose levels to that of normal mouse in ob/ob mouse after 3 days and 4 hours of 100 mg/kg dose administration.; type: functional; outline: as §1
# [6] = test system: Mus musculus; assay: Percentage efficacy to normalize the blood glucose levels to that of normal mouse in ob/ob mouse after 3 days and 4 hours of 300 mg/kg dose administration.; type: functional; outline: as §1
# [7] = test system: Mus musculus; assay: Percentage efficacy to normalize the blood glucose levels to that of normal mouse in ob/ob mouse after 3 days and 8 hours of 300 mg/kg dose administration.; type: functional; outline: as §1
# [8] = test system: Mus musculus; assay: Percentage efficacy to normalize the blood glucose levels to that of normal mouse in ob/ob mouse after 3 days and 4 hours of 100 mg/kg dose administration; Nonsignificant; type: functional, organism-based; set-up: dose 100 mg/kg; outline: as §1
# [9] = test system: Mus musculus; assay: Percentage efficacy to normalize the blood glucose levels to that of normal mouse in ob/ob mouse after 3 days and 8 hours of 100 mg/kg dose administration; Nonsignificant; type: functional, organism-based; set-up: dose 100 mg/kg; outline: as §1
# [10] = test system: Mus musculus; assay: Percentage efficacy to normalize the blood glucose levels to that of normal mouse in ob/ob mouse after 3 days and 4 hours of 300 mg/kg dose administration; Nonsignificant; type: functional, organism-based; set-up: dose 300 mg/kg; outline: as §1
# [11] = test system: Mus musculus; assay: Percentage efficacy to normalize the blood glucose levels to that of normal mouse in ob/ob mouse after 3 days and 8 hours of 300 mg/kg dose administration; Nonsignificant; type: functional, organism-based; set-up: dose 300 mg/kg; outline: as §1
# [12] = test system: Mus musculus; assay: Percentage efficacy to normalize the blood glucose levels to that of normal mouse in ob/ob mouse after 3 days and 4 hours of 30 mg/kg dose administration; Nonsignificant; type: functional, organism-based; set-up: dose 30 mg/kg; outline: as §1
compound,measurement,setting,value
CN(C)C(=O)Cc1cn(-c2cccc(C(F)(F)F)c2)nc1-c1ccc2c(c1)Cc1ccccc1-2,Efficacy,[1],113%
same,Efficacy,[2],57%
same,Efficacy,[3],115%
same,ED50,[4],0.05 mg/kg/day
same,Efficacy,[5],87%
O=C(Cc1cn(-c2cccc(C(F)(F)F)c2)nc1-c1ccc(Cl)c(Cl)c1)N1CCCC1,Efficacy,[6],72%
same,Efficacy,[7],76%
CN(C)C(=O)Cc1cn(-c2cccc(C(F)(F)F)c2)nc1-c1ccc2c(ccc3ccccc32)c1,Efficacy,[2],71%
same,Efficacy,[5],90%
CN(C)C(=O)Cc1cn(-c2cccc(C(F)(F)F)c2)nc1-c1cccc2ccccc12,Efficacy,[8],Not significant
same,Efficacy,[9],Not significant
O=C(O)Cc1cn(-c2cccc(C(F)(F)F)c2)nc1-c1ccc(Cl)c(Cl)c1,Efficacy,[10],Not significant
same,Efficacy,[11],Not significant
Cc1cc(C)cc(-n2cc(CC(=O)N(C)C)c(-c3ccc(Cl)c(Cl)c3)n2)c1,Efficacy,[10],Not significant
same,Efficacy,[11],Not significant
CN(C)C(=O)Cc1cn(-c2ccc(F)cc2)nc1-c1ccc(Cl)c(Cl)c1,Efficacy,[6],84%
same,Efficacy,[7],39%
COc1ccc(-c2nn(-c3cccc(C(F)(F)F)c3)cc2CC(=O)N(C)C)cc1OC,Efficacy,[8],Not significant
same,Efficacy,[2],85%
CN(C)C(=O)Cc1cn(-c2cccc(C(F)(F)F)c2)nc1-c1ccc2ccccc2c1,Efficacy,[8],Not significant
same,Efficacy,[9],Not significant
CN(C)C(=O)Cc1cn(-c2cccc(C(F)(F)F)c2)nc1-c1ccc2c(c1)C(C)(O)c1ccccc1-2 (centres undefined),Efficacy,[2],64%
same,Efficacy,[5],73%
CN(C)C(=O)Cc1cn(-c2cccc(C(F)(F)F)c2)nc1-c1ccc(-c2ccc(F)cc2)cc1,Efficacy,[8],Not significant
same,Efficacy,[2],81%
CN(C)C(=O)Cc1cn(-c2cccc(C(F)(F)F)c2)nc1-c1ccc(-c2ccccc2)cc1,Efficacy,[1],80%
same,Efficacy,[2],69%
same,Efficacy,[3],94%
same,ED50,[4],1.3 mg/kg/day
same,Efficacy,[5],84%
CN(C)C(=O)Cc1cn(-c2cccc(C(F)(F)F)c2)nc1-c1ccc2sc3ccccc3c2c1,Efficacy,[9],Not significant
same,Efficacy,[5],59%
CN(C)C(=O)Cc1cn(-c2cccc(C(F)(F)F)c2)nc1-c1ccc(Cc2ccccc2)cc1,Efficacy,[8],Not significant
same,Efficacy,[9],Not significant
CN(C)C(=O)Cc1cn(-c2cccc(C(F)(F)F)c2)nc1-c1ccc2oc3ccccc3c2c1,Efficacy,[8],Not significant
same,Efficacy,[9],Not significant
CN(C(=O)Cc1cn(-c2cccc(C(F)(F)F)c2)nc1-c1ccc(Cl)c(Cl)c1)c1ccccc1,Efficacy,[6],57%
same,Efficacy,[11],Not significant
CN(C)C(=O)Cc1cn(-c2cccc(C(F)(F)F)c2)nc1-c1cc2ccccc2c2ccccc12,Efficacy,[8],Not significant
same,Efficacy,[9],Not significant
CN(C)C(=O)Cc1cn(-c2ccc(Cl)cc2)nc1-c1ccc(Cl)c(Cl)c1,Efficacy,[6],47%
same,Efficacy,[7],52%
O=C(Cc1cn(-c2cccc(F)c2)nc1-c1ccc(Cl)c(Cl)c1)N1CCCC1,Efficacy,[6],74%
same,Efficacy,[7],75%
CCN(CC)C(=O)Cc1cn(-c2cccc(C(F)(F)F)c2)nc1-c1ccc(Cl)c(Cl)c1,Efficacy,[6],45%
same,Efficacy,[7],50%
O=C(Cc1cn(-c2cccc(C(F)(F)F)c2)nc1-c1ccc(Cl)c(Cl)c1)N(Cc1ccccc1)Cc1ccccc1,Efficacy,[2],49%
same,Efficacy,[5],52%
CN1CCN(C(=O)Cc2cn(-c3cccc(C(F)(F)F)c3)nc2-c2ccc(Cl)c(Cl)c2)CC1,Efficacy,[6],54%
same,Efficacy,[11],Not significant
CN(C)C(=O)Cc1cn(-c2cccc(C(F)(F)F)c2)nc1-c1ccc2c(c1)CCc1ccccc1-2,Efficacy,[2],111%
same,Efficacy,[5],87%
O=C(Cc1cn(-c2cccc(C(F)(F)F)c2)nc1-c1ccc(Cl)c(Cl)c1)Nc1ccccc1,Efficacy,[10],Not significant
same,Efficacy,[11],Not significant
O=C(Cc1cn(-c2cccc(C(F)(F)F)c2)nc1-c1ccc(Cl)c(Cl)c1)N1CCN(C(c2ccccc2)c2ccccc2)CC1,Efficacy,[8],Not significant
same,Efficacy,[12],Not significant
same,Efficacy,[2],45%
same,Efficacy,[3],48%
CN(C)C(=O)Cc1cn(-c2cccc(C(F)(F)F)c2)nc1-c1ccc(Oc2ccccc2)cc1,Efficacy,[8],Not significant
same,Efficacy,[9],Not significant
CONC(=O)Cc1cn(-c2cccc(C(F)(F)F)c2)nc1-c1ccc(Cl)c(Cl)c1,Efficacy,[6],48%
same,Efficacy,[7],35%
CN(C)C(=O)Cc1cn(-c2cccc(C(F)(F)F)c2)nc1-c1ccc2c(c1)Cc1ccccc1C2,Efficacy,[2],70%
same,Efficacy,[5],79%
CN(C)C(=O)Cc1cn(-c2cc(C(F)(F)F)cc(C(F)(F)F)c2)nc1-c1ccc(Cl)c(Cl)c1,Efficacy,[10],Not significant
same,Efficacy,[11],Not significant
CCOC(=O)Cc1cn(-c2cccc(C(F)(F)F)c2)nc1-c1ccc(Cl)c(Cl)c1,Efficacy,[10],Not significant
same,Efficacy,[11],Not significant
CN(C)C(=O)Cc1cn(-c2ccc(Cl)c(Cl)c2)nc1-c1ccc(Cl)c(Cl)c1,Efficacy,[6],34%
same,Efficacy,[7],53%
O=C(Cc1cn(-c2cccc(C(F)(F)F)c2)nc1-c1ccc(Cl)c(Cl)c1)NO,Efficacy,[10],Not significant
same,Efficacy,[11],Not significant
COc1ccc(-n2cc(CC(=O)N(C)C)c(-c3ccc(Cl)c(Cl)c3)n2)cc1,Efficacy,[6],39%
same,Efficacy,[7],35%
CN(C)C(=O)Cc1cn(-c2cccc(C(F)(F)F)c2)nc1-c1ccc2c(c1)Cc1ccccc1O2,Efficacy,[2],96%
same,Efficacy,[5],65%
CN(C)C(=O)Cc1cn(-c2cccc(C(F)(F)F)c2)nc1-c1ccc(Cl)cc1,Efficacy,[7],78%
same,Efficacy,[10],Not significant
CC(=O)OC1c2ccccc2-c2ccc(-c3nn(-c4cccc(C(F)(F)F)c4)cc3CC(=O)N(C)C)cc21 (centres undefined),Efficacy,[2],108%
same,Efficacy,[5],95%
CN(C)C(=O)Cc1cn(-c2ccc(C(F)(F)F)cc2)nc1-c1ccc(Cl)c(Cl)c1,Efficacy,[6],45%
same,Efficacy,[7],37%
Cc1cccc(-n2cc(CC(=O)N(C)C)c(-c3ccc(Cl)c(Cl)c3)n2)c1,Efficacy,[8],Not significant
same,Efficacy,[9],Not significant
O=C(Cc1cn(-c2cccc(C(F)(F)F)c2)nc1-c1ccc(Cl)c(Cl)c1)N1CCN(c2ccccc2)CC1,Efficacy,[8],Not significant
same,Efficacy,[2],42%
O=C(Cc1cn(-c2cccc(C(F)(F)F)c2)nc1-c1ccc(Cl)c(Cl)c1)N1CCCCC1,Efficacy,[10],Not significant
same,Efficacy,[11],Not significant
CN(C)C(=O)Cc1cn(-c2cccc(C(F)(F)F)c2)nc1-c1ccc(-c2ccc(-c3ccccc3)cc2)cc1,Efficacy,[8],Not significant
same,Efficacy,[9],Not significant
Cc1ccc(-c2nn(-c3cccc(C(F)(F)F)c3)cc2CC(=O)N(C)C)cc1,Efficacy,[6],58%
same,Efficacy,[7],36%
CN(C)C(=O)Cc1cn(-c2cccc(C(F)(F)F)c2)nc1-c1cccc(-c2ccccc2)c1,Efficacy,[8],Not significant
same,Efficacy,[9],Not significant
O=C(Cc1cn(-c2cccc(C(F)(F)F)c2)nc1-c1ccc(Cl)c(Cl)c1)N1CCOCC1,Efficacy,[10],Not significant
same,Efficacy,[11],Not significant
CN(C)C(=O)Cc1cn(-c2cccc(C(F)(F)F)c2)nc1-c1ccc2c(c1)C(C)(C)c1ccccc1-2,Efficacy,[2],83%
same,Efficacy,[5],67%
CN(C)C(=O)Cc1cn(-c2cc(Cl)cc(Cl)c2)nc1-c1ccc(Cl)c(Cl)c1,Efficacy,[6],52%
same,Efficacy,[11],Not significant
CN(C)C(=O)Cc1cn(-c2cccc(C(F)(F)F)c2)nc1-c1ccc(Cl)c(Cl)c1,Efficacy,[7],63%
same,Efficacy,[10],Not significant
CN(C)C(=O)Cc1cn(-c2cccc(C(F)(F)F)c2)nc1-c1ccccc1,Efficacy,[6],71%
same,Efficacy,[7],36%
CN(C)C(=O)Cc1cn(-c2cccc(C(F)(F)F)c2)nc1-c1ccccc1-c1ccccc1,Efficacy,[8],Not significant
same,Efficacy,[9],Not significant
CN(C)C(=O)Cc1cn(-c2ccc(C(C)(C)C)cc2)nc1-c1ccc(Cl)c(Cl)c1,Efficacy,[8],Not significant
same,Efficacy,[9],Not significant
CN(C)C(=O)Cc1cn(-c2cccc(C(F)(F)F)c2)nc1-c1ccc(C(C)(C)C)cc1,Efficacy,[8],Not significant
same,Efficacy,[9],Not significant
CN(C)C(=O)Cc1cn(-c2cccc([N+](=O)[O-])c2)nc1-c1ccc(Cl)c(Cl)c1,Efficacy,[2],-88%
same,Efficacy,[5],-72%
CN(C)C(=O)Cc1cn(-c2cccc(C(F)(F)F)c2)nc1-c1ccc2c(c1)C(=O)c1ccccc1-2,Efficacy,[2],78%
same,Efficacy,[5],107%

# From ChEMBL document CHEMBL1134551, “The effect of 1,3-diaryl-[1H]-pyrazole-4-acetamides on glucose utilization in ob/ob mice” (2001)
